Data published in ChEMBL document CHEMBL3616414, “Macrocyclic Envelope Glycoprotein Antagonists that Irreversibly Inactivate HIV-1 before Host Cell Encounter” (J Med Chem, 2015).
pIC50: −log10 of the molar value.

What was measured:
[1] = Inhibition of HIV1 gp120 binding to CD4 by SPR competition binding assay; parameters: species or system Human immunodeficiency virus 1
[2] = Inhibition of HIV1 gp120 binding to 17b antibody by SPR competition binding assay; parameters: species or system Human immunodeficiency virus 1
[3] = Stability assessed as trypsin (unknown origin)-mediated compound degradation incubated for 5 hrs at 37 degC by HPLC and ESI-MS method; format: ADME; conditions: human
Method in brief: (§1)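 Each peptide was incubated on its own with a single protease (trypsin or chymotrypsin) at 37 °C. Digestion was tracked by HPLC and ESI-MS for remaining intact peptide. For chymotrypsin, samples were taken after 30 min, and the cyclic peptide was also checked after 20 h and 40 h.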

[4] = Stability assessed as chymotrypsin (unknown origin)-mediated compound degradation incubated for 5 hrs at 37 degC by HPLC and ESI-MS method; format: ADME; conditions: human
Method in brief: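 Each peptide incubated on its own with chymotrypsin at 37 °C. Digestion followed over time by HPLC, with ESI-MS used to check the intact peptide and its fragments. Extended sampling at 20 h and 40 h was also done.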

[5] = Stability assessed as chymotrypsin (unknown origin)-mediated compound degradation incubated for 30 mins at 37 degC by HPLC and ESI-MS method; format: ADME; conditions: human, 0.5 h; method in brief: as §1
[6] = Stability assessed as chymotrypsin (unknown origin)-mediated compound degradation incubated for 20 hrs at 37 degC by HPLC and ESI-MS method; format: ADME; conditions: human; method in brief: as §1
[7] = Stability assessed as chymotrypsin (unknown origin)-mediated compound degradation incubated for 40 hrs at 37 degC by HPLC and ESI-MS method; format: ADME; conditions: human; method in brief: as §1

Row | SMILES | pIC50 [1] | pIC50 [2] | other results
1 | CC[C@@H](C)[C@H]1NC(=O)[C@@H](CC(N)=O)NC(=O)[C@@H](N)CC(=O)NCCC[C@H](C(N)=O)NC(=O)[C@@H](Cc2c[nH]c3ccccc23)NC(=O)[C@H]2C[C@@H](n3cc(CCc4ccccc4)nn3)CN2C1=O | 5.24 | 5.41 | 
2 | CC[C@@H](C)[C@@H](NC(=O)[C@@H](CC(N)=O)NC(=O)[C@@H](N)CC(=O)O)C(=O)N1C[C@H](n2cc(CCc3ccccc3)nn2)C[C@@H]1C(=O)N[C@H](Cc1c[nH]c2ccccc12)C(=O)N[C@H](CCCCN)C(N)=O |  |  | metabolised at 5 h ([3]; trypsin, read-out: Drug degradation): 60%; Drug degradation [4]: 60%; Drug degradation [5]: 100%
3 | CC[C@@H](C)[C@H]1NC(=O)[C@@H](CC(N)=O)NC(=O)[C@@H](N)CC(=O)NCCCC[C@H](C(N)=O)NC(=O)[C@@H](Cc2c[nH]c3ccccc23)NC(=O)[C@H]2C[C@@H](n3cc(CCc4ccccc4)nn3)CN2C1=O | 7.07 | 7.02 | Stability ([3]; 5 h): Stable; Stability [4]: Stable; Stability [5]: Stable; Stability [6]: Stable; Stability [7]: Stable

Second part, led by results:

Row | pIC50 [1] | pIC50 [2] | SMILES | other results
4 | 6.86 | 6.57 | CC[C@@H](C)[C@@H](N)C(=O)N[C@H]1CCC(=O)NCCCC[C@H](C(N)=O)NC(=O)[C@@H](Cc2c[nH]c3ccccc23)NC(=O)[C@H]2C[C@@H](n3cc(CCc4ccccc4)nn3)CN2C(=O)[C@@H]([C@H](C)CC)NC(=O)[C@@H](CC(N)=O)NC1=O | 
5 | 6.30 | 6.40 | CC[C@@H](C)[C@H]1NC(=O)[C@@H](CC(N)=O)NC(=O)[C@@H](N)CC(=O)NCC[C@H](C(N)=O)NC(=O)[C@@H](Cc2c[nH]c3ccccc23)NC(=O)[C@H]2C[C@@H](n3cc(CCc4ccccc4)nn3)CN2C1=O | 
6 | < 4.40 | < 4.40 | CC[C@@H](C)[C@H]1NC(=O)[C@@H](CC(N)=O)NC(=O)[C@@H](N)CCC(=O)NCCCC[C@H](C(N)=O)NC(=O)[C@@H](Cc2c[nH]c3ccccc23)NC(=O)[C@H]2C[C@@H](n3cc(CCc4ccccc4)nn3)CN2C1=O | 
7 | < 4.70 | < 4.70 | CC[C@@H](C)[C@H]1NC(=O)[C@@H](CC(N)=O)NC(=O)[C@@H](N)CCC(=O)NCC[C@H](C(N)=O)NC(=O)[C@@H](Cc2c[nH]c3ccccc23)NC(=O)[C@H]2C[C@@H](n3cc(CCc4ccccc4)nn3)CN2C1=O | 
